The values that follow come from ChEMBL document CHEMBL4513216, “Probing the Open Global Health Chemical Diversity Library for Multistage-Active Starting Points for Next-Generation Antimalarials” (ACS Infect Dis, 2020).

This data set in a line: Toxicity liver stage against HepG2, at 10uM. As to conditions: human, HepG2-A16-CD81EGFP cells; read-out: INHIBITION
Also on record: test concentration 10 uM, cell line HepG2-A16-CD81EGFP. The class given is cell-based. A digest of the protocol: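 Uninfected HepG2-A16-CD81EGFP cells, 3 × 10^3 per well, 1536-well, plated on prespotted compound at 10 μM final, parasite-free screening media added to match infected plates; puromycin 10 μM positive, DMSO 0.5% negative; run in parallel with 48 h PbLuc assay at 37 °C, 5% CO2; viability by CellTiter-Glo luminescence, normalized to controls.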
As to `CN1CC=C(c2noc(CCC(=O)N3CCc4ccccc43)n2)CC1`, the cytotoxicity at 10 µM was 7.22%.

As to `C[C@@H](O)CNc1c(NCc2ccco2)c(=O)c1=O`, the cytotoxicity at 10 µM was -7.58%.

In the case of `O=C(O)c1nc(SCc2ccccc2)ncc1Br`, the cytotoxicity at 10 µM came to 0.231%.

As for `COc1ccc(C2SCC(=O)Nc3n[nH]cc32)c(OC)c1OC` (stereo unspecified), the cytotoxicity at 10 µM worked out at 4.68%.

Consider `Cn1c(=O)[nH]c(=O)n2c(CC(=O)Nc3ccccc3)cnc12`, for which the cytotoxicity at 10 µM is 5.81%.

Regarding `Cc1cnn(CC(=O)N2CCC(c3ccn4nccc4n3)CC2)c1`, the cytotoxicity at 10 µM was 3.24%.

As to `O=C(c1cc2c(s1)CCC2)N1CCC(c2ccncc2)CC1`, the cytotoxicity at 10 µM stood at 39.7%.

Regarding `CC(C)(C)CN1CCCC12Cc1ccccc1CNC2=O` (stereo unspecified), the cytotoxicity at 10 µM turned out to be 22.1%.

Regarding `CCn1cnnc1CNC(=O)NC(c1ccc(OC)cc1)C1CC1` (stereo unspecified), the cytotoxicity at 10 µM came to 1.77%.

For the compound `Cc1nc(CN2CCCN(CC(=O)N(C)C(C)(C)C#N)CC2)no1`, the cytotoxicity at 10 µM was 9.5%.

Take `N#Cc1cc(Cl)ccc1N1CCOC(C(N)=O)C1` (stereo unspecified): the cytotoxicity at 10 µM is 11.7%.

Take `Cn1nc(C(C)(C)C)cc1NC(=O)CSc1nnc[nH]1`: the cytotoxicity at 10 µM came out at 0.353%.

As for `CC(C)c1ncc2c(n1)CN(Cc1ccc3c(c1)OCCO3)CC2`, the cytotoxicity at 10 µM is -0.996%.

With `C=C(C)CN1CCC(NC(=O)Nc2cc(C(N)=O)ccc2OC)CC1`, the cytotoxicity at 10 µM amounted to 10.8%.

`COCCCC(=O)NC1(c2cccc(Br)c2)CC1`: the cytotoxicity at 10 µM was determined as 2.11%.

On to `COc1cccc(OCC(=O)NS(=O)(=O)c2cc(F)ccc2F)c1`, for which the cytotoxicity at 10 µM turned out to be 7.53%.

As for `CC(=O)N1Cc2ccccc2CC1C(=O)Nc1ccc(C)cn1` (stereo unspecified), the cytotoxicity at 10 µM is -0.147%.

`O=C(c1ncoc1C1CCCO1)N1CC2(CCCC2)c2ccccc21` (stereo unspecified): the cytotoxicity at 10 µM is 3.13%.

With `Cc1cnn(CCNCCCOc2ccc3c(c2)OCO3)c1`, the cytotoxicity at 10 µM is -3.6%.

As for `Cc1ccc(NC(=O)CCC2CC2)cc1N1CCOC1=O`, the cytotoxicity at 10 µM amounted to 3.86%.

As for `O=C(NCCNCC1CNc2ccnn2C1)c1ccc(F)cc1` (stereo unspecified), the cytotoxicity at 10 µM was -8.75%.

`CCc1ccc(CN2CCC3(CC(C(=O)NCC(C)C)=NO3)C2)o1` (stereo unspecified): the cytotoxicity at 10 µM was 6.46%.

`O=c1ccc2c([nH]1)CCC(NS(=O)(=O)C1CC1)C2` (stereo unspecified): the cytotoxicity at 10 µM was 3.66%.

For `CCn1cc2c(n1)C(COC)CN(C(=O)c1ccccn1)C2` (stereo unspecified), the cytotoxicity at 10 µM came to 2.61%.

Turning to `Cc1cc(Cl)ccc1C(=O)N[C@H]1CN(S(C)(=O)=O)C[C@@H]1C1CC1`, the cytotoxicity at 10 µM turned out to be 8.9%.

As to `CC(C)=CCN1CCN(C(=O)c2snnc2C)[C@H]2CS(=O)(=O)C[C@H]21`, the cytotoxicity at 10 µM was -0.987%.

Consider `COC1CCN(S(=O)(=O)N2CCC3(CCCNC3=O)C2)CC1` (stereo unspecified), for which the cytotoxicity at 10 µM was found to be 1.1%.

Take `Nc1nc(CNc2nccc(CCC(F)(F)F)n2)cs1`: the cytotoxicity at 10 µM was -2.38%.

Regarding `COc1ccc(-c2cccc(-c3ccn(CCCN(C)C)n3)c2)nn1`, the cytotoxicity at 10 µM is -1.01%.

As to `O=C(O)[C@@H]1CN(Cc2ccc3nsnc3c2)C[C@H]1c1cccnc1`, the cytotoxicity at 10 µM came out at 4.46%.

With `O=C(C1CC1)N1C[C@H]2CNC[C@@]2(C(=O)NCCCc2ccccc2)C1`, the cytotoxicity at 10 µM was -0.371%.

For `CN(C)C[C@H]1CC[C@@H](Cc2ccc3c(cnn3C)c2)O1`, the cytotoxicity at 10 µM is -1.07%.

For the compound `COc1ncccc1C(=O)N1CCC(c2nc3c(C)cccc3[nH]2)CC1`, the cytotoxicity at 10 µM turned out to be 11.7%.

`Cc1nc2c(c(N3CCN(c4ncccc4C(N)=O)CC3)n1)CCNC2`: the cytotoxicity at 10 µM is -4.69%.

On to `O=C(CCc1ccco1)N1CCc2[nH]nc(COc3ccccc3)c2C1`, for which the cytotoxicity at 10 µM is 0.86%.

As for `CN1CC=C(CCN(C)C(=O)CCc2ccccc2)CC1`, the cytotoxicity at 10 µM is -5.84%.

On to `Cc1cccc(SC2CCN(C(=O)CCCS(N)(=O)=O)CC2)c1`, for which the cytotoxicity at 10 µM is -6.01%.

As for `CCn1c(C2CCN(C(=O)c3cc(C4CC4)on3)CC2)nn(C)c1=O`, the cytotoxicity at 10 µM was -5.82%.

Take `CSCCC(O)C(=O)N1CCCN(Cc2ccc(F)cc2)CC1` (stereo unspecified): the cytotoxicity at 10 µM stood at 5.14%.

Regarding `CN1CC2(CCN(C(=O)c3ccc4c(=O)n(C)cnc4c3)CC2)CC1=O`, the cytotoxicity at 10 µM is 5.58%.

Take `CCCc1cncnc1N1CCCC2(CCC(=O)N(C3CCCC3)C2)C1` (stereo unspecified): the cytotoxicity at 10 µM came out at 0.887%.

As to `Cc1nn(CCO)cc1CN1CCC(C(C)N2CCCC2)CC1` (stereo unspecified), the cytotoxicity at 10 µM is -1.04%.

As for `COc1ccccc1-n1cc(C(=O)NCCn2nc(C)nc2C)cn1`, the cytotoxicity at 10 µM amounted to 9.27%.

In the case of `CS(=O)(=O)c1ccc(CN2CCCCC2c2ccc(F)cc2)cc1` (stereo unspecified), the cytotoxicity at 10 µM was 6.04%.

Take `Cc1nn(C)c(C)c1CCC(=O)NCc1csc(N2CCCC2)n1`: the cytotoxicity at 10 µM was -4.55%.

As for `CCN1CCN(S(=O)(=O)c2cnc(NC(C)=O)s2)CC1`, the cytotoxicity at 10 µM worked out at 1.37%.

`CCOc1ccc(-c2cc(CCN)ccc2OC)cc1`: the cytotoxicity at 10 µM is 1.63%.

As to `Cc1nnsc1C(=O)N1CCC2(CC1)c1nc[nH]c1CCN2CC(C)C`, the cytotoxicity at 10 µM came out at 26.3%.

As for `Cc1nn(-c2ccccc2)c2c1C(c1ccc(C(=O)O)cc1)CC(=O)N2` (stereo unspecified), the cytotoxicity at 10 µM was determined as 10.6%.

With `CC(C)(C)c1nnc(CN2CCCC2Cn2cncn2)o1` (stereo unspecified), the cytotoxicity at 10 µM is -4.04%.

Turning to `COc1c(C)cnc(CN2CCC(C(=O)N(C)C)CC2)c1C`, the cytotoxicity at 10 µM was -12.6%.

On to `CCc1nc2n(n1)CC(NCc1ccnc(-c3ccccc3)n1)CC2` (stereo unspecified), for which the cytotoxicity at 10 µM is -8.3%.

As for `Cc1nc(-c2nnc[nH]2)sc1C(=O)N(Cc1cccnc1)C1CC1`, the cytotoxicity at 10 µM is -5.79%.

In the case of `Cc1ccc(C(=O)N2CCN(CCc3cccs3)CC2)c(=O)[nH]1`, the cytotoxicity at 10 µM was -3.94%.

Consider `c1ccc(-c2nc(CN3CCCC3Cn3cncn3)cs2)cc1` (stereo unspecified), for which the cytotoxicity at 10 µM was -14%.

As to `CCN1CCN(C2CCN(Cc3c(C)noc3C)CC2)C1=O`, the cytotoxicity at 10 µM is -7.85%.

With `c1ccc(-c2nnc(CNCCn3cccn3)o2)cc1`, the cytotoxicity at 10 µM is -10.7%.

On to `O=C(NCCN1CCOCC1)NCC(O)c1cccc(F)c1` (stereo unspecified), for which the cytotoxicity at 10 µM is -9.24%.

For the compound `O=C(NCCn1ccnc1)N1CCN(c2nccs2)CC1`, the cytotoxicity at 10 µM was -3.68%.

For `CCOc1ncccc1C(=O)N1CCCC1c1c(C)nn(C)c1OC` (stereo unspecified), the cytotoxicity at 10 µM was -13%.

On to `Cc1ccsc1CNC(=O)Cc1c(C)nc2c(c1C)c(=O)[nH]n2C`, for which the cytotoxicity at 10 µM is -0.168%.

As to `CN(C)c1ncc(CN2CCC(O)(c3ccccc3F)CC2)cn1`, the cytotoxicity at 10 µM came to 2.4%.

As to `CCCSc1ncc(CN(C)CCN2CCCCC2)cn1`, the cytotoxicity at 10 µM was -1.39%.

Regarding `Cn1ccnc1C(=O)N1CCC2(CC1)CC(Oc1cccnc1)CO2` (stereo unspecified), the cytotoxicity at 10 µM is 3.04%.

As to `Cc1nc(CN2CCN(C)C(=O)C23CCN(C(C)C)CC3)cs1`, the cytotoxicity at 10 µM was 2.33%.

As to `Cc1cccc(N2CCOCC3(C2)CN(c2ccoc2)C(=O)CO3)n1` (stereo unspecified), the cytotoxicity at 10 µM turned out to be 4.39%.

On to `O=C1[C@H]2CN(Cc3nccs3)C[C@H]2CN1c1ccsc1`, for which the cytotoxicity at 10 µM came to 3.06%.

For `CNC(=O)c1cc2c(nc1NCC1CC1)CCN(c1ccncn1)CC2`, the cytotoxicity at 10 µM came out at 3.17%.

As to `CC(C)Nc1nc2c(cc1C(=O)NCC1CC1)CCNCC2`, the cytotoxicity at 10 µM is -5.42%.

In the case of `O=C(NC1CCCC1)[C@@H]1CN(Cc2nccs2)C[C@H]2OCC[C@H]21`, the cytotoxicity at 10 µM came out at 4.91%.

As to `COc1ccc(CN2C[C@@H]3OCCN(c4ncccn4)[C@@H]3C2)cc1`, the cytotoxicity at 10 µM was 4.71%.
